{"data": "Experimental data gathered from unrelated publications", "target": "Casein kinase I isoform alpha (CSNK1A1, Homo sapiens, UniProt P48729)", "note": "Protocols differ between the studies behind these lines."}
{"SMILES": "Cc1cc(-n2nc(Cc3cc(F)cc(C(F)(F)F)c3)nc2C)ccc1C(N)=O", "observed": "cell-free assay", "technique": "competition with immobilised ligand", "concentration": "1 µM", "measurement": "remaining binding", "result": "100%"}
{"SMILES": "CN(C)C1CCN(CC#Cc2nn(C3CCCC3)c3nc(NCc4ccccc4)ncc23)C1 (centres unmarked)", "observed": "enzyme activity", "action": "inhibitor", "technique": "FRET", "concentration": "0.1 µM", "measurement": "inhibition", "result": "2%"}
{"SMILES": "Cc1ccc(NC(=O)c2ccc(CN3CCN(C)CC3)cc2)cc1Nc1nccc(-c2cccnc2)n1", "observed": "enzyme activity", "action": "inhibitor", "concentration": "0.5 µM", "measurement": "activity vs control", "result": "102%"}
{"SMILES": "CN(C)C(=O)Cn1cc(-c2nc(C3(c4ccc(-c5cnc(N)nc5)cc4)CC3)no2)cn1", "observed": "cell-free assay", "technique": "competition with immobilised ligand", "concentration": "1 µM", "measurement": "remaining binding", "result": "62%"}
{"SMILES": "CCCS(=O)(=O)Nc1ccc(F)c(C(=O)c2c[nH]c3ncc(-c4ccc(Cl)cc4)cc23)c1F", "observed": "enzyme activity", "action": "inhibitor", "concentration": "1 µM", "measurement": "inhibition", "result": "< 10%"}
{"SMILES": "Nc1cnc(N2CCc3cc(S(=O)(=O)Nc4c(F)cc(Cl)cc4F)cc(N4CCCC4=O)c32)nc1", "observed": "cell-free assay", "technique": "competition with immobilised ligand", "concentration": "1 µM", "measurement": "remaining binding", "result": "100%"}
{"SMILES": "Nc1ncnc2occ(-c3ccc(NC(=O)Nc4cc(C(F)(F)F)ccc4F)cc3)c12", "observed": "enzyme activity", "action": "inhibitor", "concentration": "20 µM", "measurement": "remaining activity", "result": "3.7%"}
{"SMILES": "Cc1sc(C(=O)NC2COC2)cc1-n1cc(NC(=O)Nc2c(F)cccc2Cl)cn1", "observed": "enzyme activity", "action": "inhibitor", "concentration": "10 µM", "measurement": "remaining activity", "result": "81.1%"}
{"SMILES": "CCC(=O)N[C@@H]1CC[C@H](C(=O)N(C)c2ccc(-c3nc4ccccc4o3)cc2)C1", "observed": "cell-free assay", "technique": "competition with immobilised ligand", "concentration": "1 µM", "measurement": "remaining binding", "result": "100%"}
{"SMILES": "CC(C)(C)c1nc(-c2cccc(NS(=O)(=O)c3c(F)cccc3F)c2F)c(-c2ccnc(N)n2)s1", "observed": "enzyme activity", "action": "inhibitor", "technique": "radiometric", "concentration": "1 µM", "measurement": "remaining activity", "result": "94%"}
{"SMILES": "CCCCNc1ncc2c(-c3ccc(F)cc3)nn(C[C@H]3CC[C@H](N)CC3)c2n1", "observed": "target engagement in cells", "action": "inhibitor", "technique": "chemoproteomics", "concentration": "20 mM", "measurement": "inhibition", "result": "79.3%"}
{"SMILES": "C[S+]([O-])c1ccc(-c2nc(-c3ccncc3)c(-c3ccc(F)cc3)[nH]2)cc1 (centres unmarked)", "observed": "cell-free assay", "concentration": "0.5 µM", "measurement": "remaining signal", "result": "63.9%"}
{"SMILES": "Cc1ccc(C(=O)NCc2ccsc2)cc1C#Cc1cn(C(C)C)c2ncnc(N)c12", "observed": "enzyme activity", "action": "inhibitor", "concentration": "1 µM", "measurement": "activity vs control", "result": "86%"}
{"SMILES": "CC(C)(O)[C@H]1CC[C@H](Nc2ccc3ncc(-c4cccc(C(F)(F)F)c4)n3n2)CC1", "observed": "enzyme activity", "action": "inhibitor", "concentration": "1 µM", "measurement": "remaining activity", "result": "91.4%"}
{"SMILES": "CC(=O)N1CCC(c2ccc(C(=O)NC3=NCCN3)cc2C(F)(F)F)CC1", "observed": "cell-free assay", "technique": "competition with immobilised ligand", "concentration": "1 µM", "measurement": "remaining binding", "result": "76%"}
{"SMILES": "O=Nc1c(-c2c(O)[nH]c3cc(Br)ccc23)[nH]c2ccccc12", "observed": "enzyme activity", "action": "inhibitor", "concentration": "0.5 µM", "measurement": "activity vs control", "result": "95.1%"}
{"SMILES": "c1ccc(CNc2nc(N3CCOc4ccccc43)nc3c2CCCC3)cc1", "observed": "target engagement in cells", "action": "inhibitor", "technique": "chemoproteomics", "concentration": "20 mM", "measurement": "inhibition", "result": "-1.4%"}
{"SMILES": "COc1cc2c(Nc3ccc(Br)cc3F)ncnc2cc1OCC1CCN(C)CC1", "observed": "cell-free assay", "concentration": "0.5 µM", "measurement": "remaining signal", "result": "102%"}
{"SMILES": "Cc1c(NC(=O)c2cc(C(N)=O)nc3cc(F)ccc23)c(C(F)(F)F)nn1Cc1ccc(C#N)cc1", "observed": "cell-free assay", "technique": "competition with immobilised ligand", "concentration": "1 µM", "measurement": "remaining binding", "result": "72%"}
{"SMILES": "O=C1Nc2ccc(Cl)cc2C1=Cc1cc(Cl)c(O)c(Cl)c1", "observed": "cell-free assay", "concentration": "0.5 µM", "measurement": "remaining signal", "result": "92.6%"}
{"SMILES": "CCN1CCN(Cc2ccc(NC(=O)c3ccc(C)c(/C=C/c4cnc5[nH]ccc5c4OC)c3)cc2C(F)(F)F)CC1", "observed": "target engagement in cells", "action": "inhibitor", "technique": "chemoproteomics", "cell line": "A-375", "concentration": "50 nM", "measurement": "inhibition", "result": "-59.4%"}
{"SMILES": "O=C1NC(=O)c2cc(Nc3ccc(F)cc3)c(Nc3ccc(F)cc3)cc21", "observed": "cell-free assay", "action": "inhibitor", "concentration": "0.5 µM", "measurement": "remaining signal", "result": "88%"}
{"SMILES": "COc1cc(-c2cn(C3CCc4c(F)cccc4N(CC(F)(F)F)C3=O)nn2)ccc1-n1cnc(C)c1 (centres unmarked)", "observed": "cell-free assay", "technique": "competition with immobilised ligand", "concentration": "1 µM", "measurement": "remaining binding", "result": "100%"}
{"SMILES": "COc1cc2ncnc(Nc3ccc(Oc4ccccc4)c(C)c3C)c2cc1OC", "observed": "enzyme activity", "action": "inhibitor", "concentration": "1 µM", "measurement": "inhibition", "result": "3%"}
{"SMILES": "CCN1CCN(Cc2ccc(NC(=O)c3ccc(C)c(Oc4ccnc5[nH]ccc45)c3)cc2C(F)(F)F)CC1", "observed": "target engagement in cells", "action": "inhibitor", "technique": "chemoproteomics", "cell line": "A-375", "concentration": "50 nM", "measurement": "inhibition", "result": "-28%"}
{"SMILES": "Nc1c(C(=O)NCc2ccc(C(=O)NCCCC3CCCCC3)cc2)cnn1-c1ccccc1", "observed": "cell-free assay", "technique": "competition with immobilised ligand", "concentration": "0.1 µM", "measurement": "remaining binding", "result": "100%"}
